Experimental data: the EternaBench riboswitch data

Tested on: MS2 coat protein
Assay: apparent Kd, MS2 coat protein; higher = weaker binding; RNA-MaP array; FMN 200 µM where present
Summary of the method: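 The apparent Kd is the median of filtered binding-curve fits, one per cluster, to green signal normalised to red-channel RNA signal and control-cluster median Fmax. The clusters were on Illumina sequencing chips, and stalled E. coli RNA polymerase had transcribed the designs on them. Titration used SNAP-549-labelled MS2 coat protein from 0.7 or 1.5 nM, doubling to 3 µM, without and then with constant ligand, in 100 mM Tris-HCl pH 7.5, 80 mM KCl, 4 mM MgCl2, BSA, DTT, yeast tRNA and Tween-20.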

[1] = designed as: OFF switch for flavin mononucleotide, no ligand
[2] = ligand present: flavin mononucleotide, designed as: OFF switch for flavin mononucleotide
[3] = designed as: ON switch for flavin mononucleotide, no ligand
[4] = ligand present: flavin mononucleotide, designed as: ON switch for flavin mononucleotide

Sequence: UGUUGAUAGCAGAAGGACAUGAGGAUCACCCAUGUAAGGUUACAAAUACAUGUAGGAUAUGCUAUUGACUAAGAGUGAGCGUUC
- apparent Kd [1]: 43.4 nM
- apparent Kd [2]: 565 nM

Sequence: UGUGCGUAUGUGAGGAUAUGCUGGUCCUUGGAUCGGCAGAAGGCACAUGAGGAUCACCCAUGUGGUGUCGUACU
- apparent Kd [1]: 483 nM
- apparent Kd [2]: 26.6 nM

Sequence: CGUGUAAACUCAGGAUAUCCUGCGAGCAACGGGUAUUGAGUCUUCACAUGAGGAUCACCCAUGUAGGAGAAGGGAGGUACAAAA
- apparent Kd [1]: 72.6 nM
- apparent Kd [2]: 187 nM

Sequence: GGAUAGGACUGAGGAUAUACGUGCUAGAGAUACUAGCAAAAUUUCCUCACAUGAGGAUCACCCAUGUAGAAGGCUGUCCUAUCG
- apparent Kd [1]: 7.13 nM
- apparent Kd [2]: 42.3 nM

Sequence: AACCUAUUACAGAAGGCCAGCUACAUGAGGAUCACCCAUGUCGAGUCAUGGAGGAUAUGUAGUAAUUUACUCACAGAUGAGUGC
- apparent Kd [3]: 25.8 nM
- apparent Kd [4]: 5.31 nM

Sequence: GGUGGACAUGAGGAUCACCCAUGUGAGGAUAUCGGCUGGUACGUGUUGGCUGGCAUCUCGAGAAGGCACAUAGU
- apparent Kd [1]: 80.9 nM
- apparent Kd [2]: 180 nM

Sequence: UGGUACUAGGGAGGAUAUGAGAAGAUACAUGAGGAUCACCCAUGUUUAAGAAUGCCGAGAGGCAACUAGAAGGCCCUAGUACCU
- apparent Kd [3]: 7.85 nM
- apparent Kd [4]: 5.23 nM

Sequence: AAGAAGAUAGGAUAUACGAGGAGAGGAGAGAAGAGGUGAGGACAUGAGGAUCACCCAUGUAGAAGGAUCAGGAA
- apparent Kd [1]: 46.6 nM
- apparent Kd [2]: 35.6 nM

Sequence: UGGUCAUGAUCAGGAUAUUAACAUGGGCUACAUUAAGAAGGGAUAGUGAGAUGCGAACGGAACGACAUGAGGAUCACCCAUGUA
- apparent Kd [3]: 44.6 nM
- apparent Kd [4]: 35 nM

Sequence: UUAAUUAAUUAAUUCGUCAAUUACAUGAGGAUCACCCAUGUAUAGGAUAUGCAGUGGAAUACACUGCAGAAGGAUACAUAGACG
- apparent Kd [1]: 22.6 nM
- apparent Kd [2]: 41.5 nM

Sequence: GGAUAGUGAGGAUAUCGAUGUUAGGAGGAGGAGGUAGGAGGCGAGAAGGCACAUGAGGAUCACCCAUGUAUGGU
- apparent Kd [1]: 31.8 nM
- apparent Kd [2]: 29.4 nM

Sequence: CUAAGUGCCGGAGGAUAUACAUGAGGAUCACCCAUGUCAGUCUGUUUACAUGUAGAAGGCCGGCGAACAAAGGACUUGCCAAGA
- apparent Kd [1]: 48.1 nM
- apparent Kd [2]: 298 nM

Sequence: UAACCACAUGAGGAUCACCCAUGUGAGGAUAUGUCCAUAUUCGGCAAAUCGGAUAUGGACAGAAGGCACACCGG
- apparent Kd [1]: 41.6 nM
- apparent Kd [2]: 68.7 nM

Sequence: AAGUACCGGUGAGGAUAUUUUUAAUAGAACUUUAUGAUAUACAUGAGGAUCACCCAUGUUACUUUAAAGAAGGCAUCGGAUUAA
- apparent Kd [1]: 18 nM
- apparent Kd [2]: 14.8 nM

Sequence: AGUCAGAGAGGAUAUACAUGGGAAAAAAAAGUAAGAUCCCUACAUGAGGAUCACCCAUGUAGAAGGCUCUGACA
- apparent Kd [1]: 28.6 nM
- apparent Kd [2]: 36 nM

Sequence: GCUGGUCGAGGAUAUGCAAUCGUGCUUCGGCACGUAAGAUCACAUGAGGAUCACCCAUGUAGAAGGCGACCAGC
- apparent Kd [1]: 19.5 nM
- apparent Kd [2]: 74 nM

Sequence: CCCACGAAAGUCGAACGAUGUAGGAGAAGGACAAUAACAUGACAUGAGGAUCACCCAUGUGCCAUGUAGGAUAUCCUACAUGGG
- apparent Kd [1]: 7.86 nM
- apparent Kd [2]: 7.78 nM

Sequence: GUUGUGUGAGGAUAUGCCUGGCCGUGAGGCCAGGUUGGGUGGCAGAAGGUACAUGAGGAUCACCCAUGUACGGG
- apparent Kd [1]: 30 nM
- apparent Kd [2]: 22.7 nM

Sequence: AACCAGUUGGUAGGAUAUGGUGCAGUGCUCGUACCAGAAGGACCAACAUGAGGAUCACCCAUGUUGGAAAGUCAACAUUAAUGA
- apparent Kd [1]: 6.23 nM
- apparent Kd [2]: 16.4 nM

Sequence: UAUUAGUGAGGAUAUGAGUCGUAGAACAAUAGUACUACGUCUCAGAAGGCACAUGAGGAUCACCCAUGUUCCUU
- apparent Kd [1]: 13.6 nM
- apparent Kd [2]: 44.9 nM

Sequence: CUGUGUAAAGGAUAUACAUGAGGAUCACCCAUGUGAUGUCCAAACCUGAACGGUUCGUGUAGAAGGUUGCUCUU
- apparent Kd [1]: 20.9 nM
- apparent Kd [2]: 19 nM

Sequence: GGACAUAAAGUCAGGAUAUUAAGGCGACCACGCGAUGAGAAGGGACAUGAGGAUCACCCAUGUGAUUCGCAUCA
- apparent Kd [1]: 115 nM
- apparent Kd [2]: 101 nM

Sequence: AUGGUUGUCGUAGGAUAUGUAGGAUAUUCCUACAUGAGGAUCACCCAUGUUCGCAUGGAAGAAGGACGGAAGGACGAUGACCAG
- apparent Kd [3]: 452 nM
- apparent Kd [4]: 163 nM

Sequence: GGAAUCUAGUCAGGAUAUCGGGCAAUAAUUGCACGAGAAGGGACAUGAGGAUCACCCAUGUACACCUCUGGUGAGUCUCGCAGG
- apparent Kd [1]: 16 nM
- apparent Kd [2]: 44.3 nM

Sequence: UUAUUGUGAGGAUAUCCAAUAUAUGACAUGAGGAUCACCCAUGUUUCCACUCGUACCUCCGGAGAAGGCACAUUUU
- apparent Kd [1]: 30.8 nM
- apparent Kd [2]: 21.7 nM

Sequence: CCGGAAAUGGAGGAUAUAGGAGUCGAUAGACACCUAGAAGGUCAGACAUGAGGAUCACCCAUGUGUCCUACCGG
- apparent Kd [1]: 17.2 nM
- apparent Kd [2]: 21.8 nM

Sequence: AAACACAAACAUGAGGAUCACCCAUGUUAUGAAGAUACUGGGAGAAGGGCGAUUGCAAAGCAAUCGCAGGAUAUUCGUAUUGUG
- apparent Kd [3]: 50.4 nM
- apparent Kd [4]: 14.5 nM

Sequence: AAAACAUGAGGAUCACCCAUGUAAAGAACGCUUAAUAGAUCUGAGGAUAUACUAGAAUUUAGGUAGUAGAAGGCAGUGGGUACA
- apparent Kd [3]: 46.6 nM
- apparent Kd [4]: 30.7 nM

Sequence: AGAUCACAUGAGGAUCACCCAUGUGAGGAUAUGAUACUAUGUACUUCGGUACAUAGUAUCAGAAGGCAUAUGAA
- apparent Kd [1]: 27.7 nM
- apparent Kd [2]: 33.4 nM

Sequence: GUAGCAUACCGAGGAUAUUCUAACCGGAAACGGACAUGAGGAUCACCCAUGUGGCGAAAGCCUUGGGAGAAGGCGGAAUGCUAC
- apparent Kd [3]: 12.3 nM
- apparent Kd [4]: 12.8 nM

Sequence: GGAUAGGACAGAGGAUAUGCCGAUAGGAUCUACUAUCGAAGAAUCCUCACAUGAGGAUCACCCAUGUAGAAGGCUGUCCUAUCG
- apparent Kd [1]: 23.8 nM
- apparent Kd [2]: 131 nM

Sequence: ACUAUACGAGGAUAUACUGACGGGCCUCAGGCAUCCAUCAGACAUGAGGAUCACCCAUGUAGAAGGCGUAUACU
- apparent Kd [1]: 56.1 nM
- apparent Kd [2]: 158 nM

Sequence: UGAGCGACCACAGGAUAUACUCGGGAAGACCAAGUAGAAGGGUGGAAGAGCGUGCAGUGACAUGAGGAUCACCCAUGUGGUUGU
- apparent Kd [3]: 143 nM
- apparent Kd [4]: 97.3 nM

Sequence: AAGAGACAUCAGAAGGGAGCCCGAACGCACGGCUCAGGAUAUGAGAUCUUAUGUAGUACGACAUGAGGAUCACCCAUGUCCGCG
- apparent Kd [3]: 36.2 nM
- apparent Kd [4]: 8.27 nM

Sequence: GCACAUUUGUAAGGAUAUACAACAUGAGGAUCACCCAUGUGUUGGAAUUUAGUAGAAGGUACAGACAUGAGGAUCACUUUUGUA
- apparent Kd [3]: 174 nM
- apparent Kd [4]: 102 nM

Sequence: GUCAGCUCGUGAGGAUAUACAACCCUGCUUCGGCAGUGUAUUAAGAUCACAUGAGGAUCACCCAUGUAGAAGGCACGAGCUGAU
- apparent Kd [1]: 10.3 nM
- apparent Kd [2]: 146 nM

Sequence: GUCUUCCUAGGAUAUACAUGAGGAUCACCCAUGUACAGUUUCGUCUAAGGAUACUCGCGUAGAAGGAGGUGGAU
- apparent Kd [1]: 21.9 nM
- apparent Kd [2]: 42.7 nM

Sequence: UAUACUAGAUAGGAUAUACUUUAUUUUUUUUUCGUAGAAGGAUCUACAUGAGGAUCACCCAUGUUAACAGCAGU
- apparent Kd [1]: 74.1 nM
- apparent Kd [2]: 53.9 nM

Sequence: CUGAUGUGAGGAUAUCGGGCUACAGCCCUGCUGCUAGCAAACGAGAAGGCACAUGAGGAUCACCCAUGUAAGAA
- apparent Kd [1]: 24 nM
- apparent Kd [2]: 28.6 nM

Sequence: UUAUUUAUACAAGGAUAUCAAUUAUAUACAAUUCCUACAUGAGGAUCACCCAUGUUUUAUUUUUUUGAGAAGGUGUAUUGUCUG
- apparent Kd [3]: 30.1 nM
- apparent Kd [4]: 32.8 nM

Sequence: UUUACGGGAGGAUAUACAUGAGGAUCACCCAUGUAACGGUGUGUAAUAUAUAUUGCGUGUAGAAGGUUUGUGGG
- apparent Kd [1]: 79.3 nM
- apparent Kd [2]: 78.6 nM

Sequence: AUUGUAGUUGUGAGGAUAUCGUUGAUUUUUUGAAACGAGAAGGCACAUGAGGAUCACCCAUGUUAGUUGUUGGU
- apparent Kd [1]: 84 nM
- apparent Kd [2]: 212 nM

Sequence: GUGCCUUGGGAGAAGGCCCAAUGUAAAGCAUAGGGAGGAUAUUCAUAUAAUAAAUAAACAUGAGGAUCACCCAUGUGGCACAAA
- apparent Kd [3]: 831 nM
- apparent Kd [4]: 48.5 nM

Sequence: GUGAAGUAAGGAUAUACAUGAGGAUCACCCAUGUAAGGGAAGGUGAUGGGAGUAGAUAGUAGAAGGUACGAGGA
- apparent Kd [1]: 120 nM
- apparent Kd [2]: 81.9 nM

Sequence: GUCCUCGGCGAGGAUAUCGGGCGGGUUUUUGUUUGAGAAGGCGUGACAUGAGGAUCACCCAUGUGGCGCGUGGG
- apparent Kd [1]: 41.6 nM
- apparent Kd [2]: 59.3 nM

Sequence: AUCAGCUCGUCAGGAUAUACGUCACUGCGUCAGUAGUGUGGUAAGAUCACAUGAGGAUCACCCAUGUAGAAGGGACGAGCUGAU
- apparent Kd [1]: 14.5 nM
- apparent Kd [2]: 284 nM

Sequence: CCAACGUACAAUUUAGAUCUACAUGAGGAUCACCCAUGUACGGAGGAUAUCAGCUCGUUUAGAGCUGAGAAGGCCGAAUUAAUU
- apparent Kd [3]: 342 nM
- apparent Kd [4]: 77.4 nM

Sequence: AAAAAACAUGAGGAUCACCCAUGUAAAAAAAUCGCAGGAUAUAAGGUCGCGAAAGCGACCUUAGAAGGGCGAUCCU
- apparent Kd [3]: 267 nM
- apparent Kd [4]: 78.1 nM

Sequence: GCAGCGUAUGUAGGAUAUCGGUCAGUUUCUGAUCGAGAAGGACAUGAGGAUCACCCAUGUAAAUUACCGACUUUGUCGGGUUGC
- apparent Kd [1]: 10.2 nM
- apparent Kd [2]: 20.1 nM

Sequence: GUGCCUUGGGAGAAGGUUAUAUGCAAAGCAUUUAAAGGAUAUUCAUACCGGAAACGGACAUGAGGAUCACCCAUGUGGCACAAA
- apparent Kd [3]: 1280 nM
- apparent Kd [4]: 128 nM

Sequence: GUGUGAUUAAGAGGAUAUAUACAACAUGAGGAUCACCCAUGUACCCGUGUAGUAGAAGGUUUGUUUUUAUAUAAUAAUAUAAUU
- apparent Kd [3]: 29.3 nM
- apparent Kd [4]: 27.9 nM

Sequence: GUGGCGACUGAGAAGGUACGCAUAAAAGAGAAGUAAGGAUAUCAGUCACAUGAGGAUCACCCAUGUGUUGGAAAGAUCCUUAAA
- apparent Kd [1]: 10.4 nM
- apparent Kd [2]: 37.9 nM

Sequence: CGUGGCCGAGGAUAUACGGACGUGUCGCCGGGUGUCGUGGGACAUGAGGAUCACCCAUGUAGAAGGUGGUUGUC
- apparent Kd [1]: 53.5 nM
- apparent Kd [2]: 39 nM

Sequence: UAAUUUUGUCAAGGAUAUGUAAUAUAGAUUAGAAAACAUGAGGAUCACCCAUGUAUAUGGUGGGAACAGAAGGUGAAUGGUGUA
- apparent Kd [1]: 165 nM
- apparent Kd [2]: 155 nM

Sequence: AUUAAUAAGUAGAAGGACGGAGAGUAUGAAGUCGUAGGAUAUACAUAAGACAUGAGGAUCACCCAUGUAUGUAUUUUGGGUAUG
- apparent Kd [1]: 12.9 nM
- apparent Kd [2]: 12.9 nM
